Experimental data published in ChEMBL document CHEMBL1255260, “Population pharmacokinetics of piperaquine after two different treatment regimens with dihydroartemisinin-piperaquine in patients with Plasmodium falciparum malaria in Thailand” (Antimicrob Agents Chemother, 2008).

Legend:
[1] = AUC (0 to 63 days) in human with uncomplicated malaria at 31 mg/kg, perorally once daily for 3 days; format: ADME, organism-based; parameters: time < 1512 hr, dose 31 mg/kg, route oral; settings: plasma, po
Summary of the method: (§1)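 Oral dihydroartemisinin-piperaquine, supervised, with no food restriction, in patients aged 3–55 y. The total dose of 55 mg/kg piperaquine phosphate was given as four doses (0, 8, 24, 48 h) or three doses (0, 24, 48 h). Sparse plasma sampling ran to day 63, measured by SPE-LC-UV (LLOQ 5 or 2.5 ng/ml). AUCs came from individual NONMEM two-compartment estimates. Children were ≤12 y and <30 kg.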

[2] = Plasma concentration in human with uncomplicated malaria at 31 mg/kg, perorally at day 28; format: ADME, organism-based; parameters: dose 31 mg/kg, route oral; settings: po
Summary of the method: (§2)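 Plasma piperaquine concentrations were simulated from the final NONMEM population model (500 simulations at each sampling time up to day 63). This followed oral dihydroartemisinin-piperaquine at a 55 mg/kg piperaquine phosphate total, given once daily at 0, 24 and 48 h or as four doses at 0, 8, 24 and 48 h.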

[3] = Plasma concentration in human with uncomplicated malaria at 31 mg/kg, perorally four-dose treatment regimen measured at day 20; format: ADME, organism-based; parameters: dose 31 mg/kg, route oral; settings: po, read-out: MIC; summary of the method: as §2
[4] = Plasma concentration in human with uncomplicated malaria at 31 mg/kg, perorally once daily for 3 days measured at day 20; format: ADME, organism-based; parameters: dose 31 mg/kg, route oral; settings: po, read-out: MIC; summary of the method: as §2
[5] = Terminal half-life in healthy human at 25 mg/kg, po after 29 days; format: ADME, organism-based; parameters: dose 25 mg/kg, route oral; settings: in vivo
[6] = Terminal half-life in healthy human at 4.2 mg/kg, po after 42 days; format: ADME, organism-based; parameters: dose 4.2 mg/kg, route oral; settings: in vivo
[7] = Terminal half-life in human with uncomplicated malaria at 35 mg/kg, perorally after 35 days; format: ADME, organism-based; parameters: dose 35 mg/kg, route oral; settings: in vivo, po
[8] = Terminal half-life in human with uncomplicated malaria at 31 mg/kg, perorally after 63 days; format: ADME, organism-based; parameters: dose 31 mg/kg, route oral; settings: in vivo, po
Summary of the method: (§3)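 Population PK in 98 uncomplicated falciparum patients given dihydroartemisinin-piperaquine orally (55 mg/kg piperaquine phosphate total, 3- or 4-dose regimen). Patients gave a pretreatment sample, 2–4 early-window samples and one sample on days 7–63. Plasma piperaquine was measured by SPE-LC-UV. Log concentrations were fitted by NONMEM (FO/FOCE) to a two-compartment first-order absorption model with regimen as covariate.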

[9] = Terminal half-life in human with uncomplicated malaria at 32 mg/kg, perorally after 35 days; format: ADME, organism-based; parameters: dose 32 mg/kg, route oral; settings: in vivo, po
[10] = Apparent steady-state volume of distribution with respect to bioavailability in healthy human at 4.2 mg/kg, po after 42 days; format: ADME, organism-based; settings: in vivo, read-out: Vss/F
[11] = Apparent steady-state volume of distribution with respect to bioavailability in human with uncomplicated malaria at 32 mg/kg, perorally after 35 days; format: ADME, organism-based; settings: in vivo, po, read-out: Vss/F
[12] = Apparent steady-state volume of distribution with respect to bioavailability in human with uncomplicated malaria at 31 mg/kg, perorally after 63 days; format: ADME, organism-based; settings: in vivo, po, read-out: Vss/F; summary of the method: as §3
[13] = Apparent oral clearance in healthy human at 25 mg/kg, po after 29 days; format: ADME, organism-based; parameters: dose 25 mg/kg, route oral; settings: in vivo
[14] = Apparent oral clearance in healthy human at 4.2 mg/kg, po after 42 days; format: ADME, organism-based; parameters: dose 4.2 mg/kg, route oral; settings: in vivo
[15] = Apparent oral clearance in human with uncomplicated malaria at 35 mg/kg, perorally after 35 days; format: ADME, organism-based; parameters: dose 35 mg/kg, route oral; settings: in vivo
[16] = Apparent oral clearance in human with uncomplicated malaria at 32 mg/kg, perorally after 35 days; format: ADME, organism-based; parameters: dose 32 mg/kg, route oral; settings: in vivo
[17] = Terminal half-life in human with uncomplicated malaria at 31 mg/kg, perorally; format: ADME, organism-based; parameters: dose 31 mg/kg, route oral; settings: in vivo, po; summary of the method: as §3
[18] = Apparent oral clearance in human with uncomplicated malaria at 31 mg/kg, perorally after 63 days; format: ADME, organism-based; parameters: dose 31 mg/kg, route oral; settings: in vivo; summary of the method: as §3
[19] = Apparent steady-state volume of distribution with respect to bioavailability in human with uncomplicated malaria at 31 mg/kg, perorally; format: ADME, organism-based; settings: in vivo, po, read-out: Vss/F; summary of the method: as §3
Homo sapiens [20] = assay: Apparent peripheral volume of distribution with respect to bioavailability in human with uncomplicated malaria at 31 mg/kg, perorally; format: ADME, organism-based; settings: in vivo, po; summary of the method: as §3
Homo sapiens [21] = assay: Apparent intercompartmental clearance with respect to bioavailability in human with uncomplicated malaria at 31 mg/kg, perorally; format: ADME, organism-based; settings: in vivo, po; summary of the method: as §3
[22] = Apparent volume of distribution with respect to bioavailability in human with uncomplicated malaria at 31 mg/kg, perorally; format: ADME, organism-based; settings: in vivo, po, read-out: Vc/F; summary of the method: as §3
[23] = AUC (3 to 20 days) in human adult with uncomplicated malaria at 31 mg/kg, perorally; format: ADME, organism-based; parameters: dose 31 mg/kg, route oral; settings: plasma, po; summary of the method: as §1
[24] = Apparent oral clearance in human with uncomplicated malaria at 31 mg/kg, perorally; format: ADME, organism-based; parameters: dose 31 mg/kg, route oral; settings: in vivo; summary of the method: as §3
[25] = AUC (3 to 20 days) in children with uncomplicated malaria at 31 mg/kg, perorally; format: ADME, organism-based; parameters: dose 31 mg/kg, route oral; settings: human, plasma, po; summary of the method: as §1
[26] = AUC (0 to 60 days) in children with uncomplicated malaria at 31 mg/kg, perorally; format: ADME, organism-based; parameters: time < 1440 hr, dose 31 mg/kg, route oral; settings: human, plasma, po; summary of the method: as §1
[27] = AUC (0 to 60 days) in human adult with uncomplicated malaria at 31 mg/kg, perorally; format: ADME, organism-based; parameters: time < 1440 hr, dose 31 mg/kg, route oral; settings: plasma, po; summary of the method: as §1
[28] = AUC (3 to 20 days) in uncomplicated malaria patient at 31 mg/kg, perorally four-dose treatment regimen; format: ADME, organism-based; parameters: dose 31 mg/kg, route oral; settings: human, plasma, po; summary of the method: as §1
[29] = AUC (3 to 20 days) in uncomplicated malaria patient at 31 mg/kg, perorally once daily for 3 days; format: ADME, organism-based; parameters: dose 31 mg/kg, route oral; settings: human, plasma, po; summary of the method: as §1
[30] = AUC (0 to 63 days) in uncomplicated malaria patient at 31 mg/kg, perorally four-dose treatment regimen; format: ADME, organism-based; parameters: time < 1512 hr, dose 31 mg/kg, route oral; settings: human, plasma, po; summary of the method: as §1
[31] = Apparent oral clearance in high-fat fed healthy human at 4.2 mg/kg, po after 42 days; format: ADME, organism-based; parameters: dose 4.2 mg/kg, route oral; settings: in vivo
[32] = Apparent steady-state volume of distribution with respect to bioavailability in high-fat fed healthy human at 4.2 mg/kg, po after 42 days; format: ADME, organism-based; settings: in vivo, read-out: Vss/F
[33] = Terminal half-life in high-fat fed healthy human at 4.2 mg/kg, po after 42 days; format: ADME, organism-based; parameters: dose 4.2 mg/kg, route oral; settings: in vivo
[34] = Terminal elimination half-life in human with uncomplicated malaria at 31 mg/kg, perorally; settings: in vivo, po

AUC at 1512 h [1]: 19400 ng·h/mL
concentration at 28 day [2]: < 10 ng/mL
concentration at 20 day [3]: 13 ng/mL
concentration at 72 h [4]: 12 ng/mL
half-life [5]: 12 days
half-life [6]: 20 days
half-life [7]: 14 days
half-life [8]: 28 days
half-life [9]: 23 days
Vd/F [10]: 716 L/kg
Vd/F [11]: 574 L/kg
Vd/F [12]: 874 L/kg
CL/F [13]: 16.7 mL/min/kg
CL/F [14]: 19 mL/min/kg
CL/F [15]: 30.8 mL/min/kg
CL/F [16]: 15 mL/min/kg
half-life [17]: 28 days
CL/F [18]: 23.3 mL/min/kg
Vd/F [19]: 38100 L
Vp/F (Homo sapiens [20]): 24000 L
CL/F (Homo sapiens [21]): 131 L/h
Vd/F [22]: 8660 L
AUC(0-t) [23]: 8650 ng·h/mL
CL/F [24]: 1100 mL/min
AUC(0-t) [25]: 7580 ng·h/mL
AUC(0-t) at 1440 h [26]: 25900 ng·h/mL
AUC(0-t) at 1440 h [27]: 19400 ng·h/mL
AUC(0-t) [28]: 9070 ng·h/mL
AUC [29]: 8650 ng·h/mL
AUC(0-t) at 1512 h [30]: 20700 ng·h/mL
CL/F [31]: 10 mL/min/kg
Vd/F [32]: 365 L/kg
half-life [33]: 21 days
half-life [34]: 27.8 days
Structure (SMILES): Clc1ccc2c(N3CCN(CCCN4CCN(c5ccnc6cc(Cl)ccc56)CC4)CC3)ccnc2c1 [PIPERAQUINE]
